ChEMBL document CHEMBL1134358, “Cyclic ketone inhibitors of the cysteine protease cathepsin K” (J Med Chem, 2001)

Assays:
Cathepsin K [1] = target: T1, Cathepsin K (Homo sapiens, UniProt P43235); assay: In vitro inhibition of human Cathepsin K.; settings: read-out: Ki app
T1 sequence (P43235 whole entry): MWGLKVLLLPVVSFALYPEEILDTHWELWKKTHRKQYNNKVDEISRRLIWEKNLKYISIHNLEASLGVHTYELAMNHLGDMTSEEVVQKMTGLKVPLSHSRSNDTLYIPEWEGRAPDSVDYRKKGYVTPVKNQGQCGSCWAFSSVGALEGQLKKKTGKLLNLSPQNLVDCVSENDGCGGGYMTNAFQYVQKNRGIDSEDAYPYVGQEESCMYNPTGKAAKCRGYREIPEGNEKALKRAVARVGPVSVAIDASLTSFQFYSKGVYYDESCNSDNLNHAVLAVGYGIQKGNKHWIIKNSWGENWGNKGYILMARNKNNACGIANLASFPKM

Cathepsin B = Cathepsin B (Homo sapiens, UniProt P07858); assay: Inhibitory activity tested against human Cathepsin B; settings: read-out: Ki app
Method in brief: (§1)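 Fluorogenic AMC-substrate assay in 100 mM acetate, 20 mM cysteine, 5 mM EDTA, pH 5.5, with 10% final DMSO. […] Apparent Ki values were determined.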

Cathepsin S = Cathepsin S (Homo sapiens, UniProt P25774); assay: Inhibition of human Cathepsin S; settings: read-out: Ki app; method in brief: as §1
Cathepsin K [2] = target: T1, Cathepsin K; assay: (§2) Inhibitory activity tested against human Cathepsin K
Procathepsin L = Procathepsin L (Homo sapiens, UniProt P07711); assay: Inhibition of human Cathepsin L; settings: read-out: Ki app
[3] = target: T2, Cathepsin K (Homo sapiens) (UniProt P43235); assay: as §2
T2 sequence (whole entry): T1 sequence (P43235 whole entry)

Cathepsin S, sequence (P25774 whole entry): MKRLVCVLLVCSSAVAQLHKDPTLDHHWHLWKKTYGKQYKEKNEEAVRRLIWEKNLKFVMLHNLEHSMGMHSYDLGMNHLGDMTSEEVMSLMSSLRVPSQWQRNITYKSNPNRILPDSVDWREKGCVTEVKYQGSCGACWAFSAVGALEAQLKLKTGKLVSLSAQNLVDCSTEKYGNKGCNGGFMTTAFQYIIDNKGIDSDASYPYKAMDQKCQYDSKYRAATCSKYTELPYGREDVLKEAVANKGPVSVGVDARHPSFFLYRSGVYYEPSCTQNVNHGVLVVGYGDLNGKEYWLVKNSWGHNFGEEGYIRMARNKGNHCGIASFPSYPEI
Procathepsin L, sequence (P07711 whole entry): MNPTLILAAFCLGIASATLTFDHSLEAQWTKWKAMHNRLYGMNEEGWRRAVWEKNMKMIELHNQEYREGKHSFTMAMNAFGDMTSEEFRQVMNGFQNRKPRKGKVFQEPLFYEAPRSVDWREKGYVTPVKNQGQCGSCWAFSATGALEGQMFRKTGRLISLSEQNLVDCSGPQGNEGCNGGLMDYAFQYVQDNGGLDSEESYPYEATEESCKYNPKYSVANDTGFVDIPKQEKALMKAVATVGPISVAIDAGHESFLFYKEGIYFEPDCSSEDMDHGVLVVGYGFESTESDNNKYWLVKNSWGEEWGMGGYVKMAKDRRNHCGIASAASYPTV

SMILES | Ki (Cathepsin K [1]) [nM] | Ki (Cathepsin B) [nM] | Ki (Cathepsin S) [nM] | Ki (Cathepsin K [2]) [nM] | Ki (Procathepsin L) [nM] | K inact/I [3] [M⁻¹ s⁻¹]
CC(C)C[C@H](NC(=O)OCc1ccccc1)C(=O)NC1CCN(C(=O)[C@H](CC(C)C)N(C)C(=O)OCc2ccccc2)CC1=O (stereo not given in full) | 1.9 | – | – | – | – | –
CC(C)C[C@H](NC(=O)OCc1ccccc1)C(=O)NC1CCOCC1=O (stereo not given in full) | 150 | > 10000 | 530 | – | – | –
COCC(=O)[C@H](C)NC(=O)[C@H](CC(C)C)NC(=O)OCc1ccccc1 | – | > 1000 | – | – | – | –
CC(C)C[C@H](NC(=O)OCc1ccccc1)C(=O)NC1CCN(C(=O)[C@H](CC(C)C)NC(=O)OCc2ccccc2)CC1=O (stereo not given in full) | – | – | 8 | – | – | –
CC(C)C[C@@H](CN1CC(=O)C(NC(=O)[C@H](CC(C)C)NC(=O)c2ccc3cccnc3c2)C1)NC(=O)OCc1ccccc1 (stereo not given in full) | 1.6 | 46 | – | – | – | –
CC(C)C[C@H](NC(=O)c1cc2ccccc2s1)C(=O)NC1COCCC1=O (stereo not given in full) | – | – | – | 560 | – | –
CC(C)C[C@H](NC(=O)OCc1ccccc1)C(=O)NC1CCCCC1=O (stereo not given in full) | > 10000 | > 10000 | > 10000 | – | > 10000 | –
CC(C)C[C@H](NC(=O)OCc1ccccc1)C(=O)NC1CCCC1=O (stereo not given in full) | > 10000 | > 10000 | > 10000 | – | > 10000 | –
CN[C@@H](CC(C)C)C(=O)N1CC(=O)[C@@H](NC(=O)[C@H](CC(C)C)NC(=O)OCc2ccccc2)C1 | 77 | 7300 | 290 | – | 400 | –
CC(=O)N1CC(=O)C(NC(=O)[C@H](CC(C)C)NC(=O)OCc2ccccc2)C1 (stereo not given in full) | 250 | – | 480 | – | 580 | –
CCCOC[C@@H](O)[C@H](CC(C)C)NC(=O)[C@H](CC(C)C)NC(=O)OCc1ccccc1 | – | – | – | – | – | 4100
CC(C)C[C@H](NC(=O)c1cc2ccccc2s1)C(=O)NC1CCOCC1=O (stereo not given in full) | – | – | – | 11 | – | –
COCC(=O)[C@H](CC(C)C)NC(=O)[C@H](CC(C)C)NC(=O)OCc1ccccc1 | – | – | – | 80 | – | –
CC(C)C[C@H](NC(=O)OCc1ccccc1)C(=O)NC1CN(C(=O)[C@H](CC(C)C)NC(=O)OCc2ccccc2)CC1=O (stereo not given in full) | – | – | 90 | – | – | –
CC(C)C[C@H](NC(=O)OCc1ccccc1)C(=O)NC1COCC1=O (stereo not given in full) | – | > 10000 | 310 | – | 2600 | –
CC(C)C[C@H](NC(=O)c1ccc2ccccc2n1)C(=O)NC1COCC1=O (stereo not given in full) | – | 7800 | 1100 | – | 250 | –
CC(=O)N1CCC(NC(=O)[C@H](CC(C)C)NC(=O)OCc2ccccc2)C(=O)C1 (stereo not given in full) | 230 | – | – | – | – | –
CC(C)C[C@H](NC(=O)OCc1ccccc1)C(=O)NC1CN(C(=O)[C@H](CC(C)C)N(C)C(=O)OCc2ccccc2)CC1=O (stereo not given in full) | 0.6 | – | – | – | – | –
CC(C)C[C@@H](C(=O)NC1CN(C(=O)[C@H](CC(C)C)N(C)C(=O)OCc2ccccc2)CC1=O)N(C)C(=O)OCc1ccccc1 (stereo not given in full) | 180 | 2600 | 51 | – | – | –
CC(C)C[C@H](NC(=O)OCc1ccccc1)C(=O)NC1COCC1O (stereo not given in full) | > 1000 | – | > 1000 | – | > 1000 | –
CC(C)C[C@H](NC(=O)OCc1ccccc1)C(=O)NC1CCOCC1O (stereo not given in full) | > 1000 | – | > 1000 | – | > 1000 | –
